In the library only some 7.6% were active in any assay of this set; here they are far more common.
HEK293 NFkB inh: inhibitors of PMA/ionomycin-induced NF-kB reporter, primary screen, antigen receptor NF-kB inhibitor project, cell-based, HEK-293 luciferase reporter, luminescence; HEK-293 NF-kB luciferase reporter; inhibition, % at 3 µM; 62,000 compounds, 0.21% hits;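 active = inhibition above the mean of all tested compounds plus 3 SD, cut at about 40% in these data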
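Signal: luciferase luminescence; Material: HEK-293 cells with stable firefly luciferase reporter driven by four HIV NF-kB elements; Probe or stimulus: PMA with ionomycin; Replication: tested once; Times: 1 h compound pretreatment, then 16 h stimulation at 37 °C, 5% CO2; Benchmarks: DMSO and 10 µM reference inhibitor; Evaluation: per-plate % inhibition versus controls.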
hDAT+cocaine: changed hDAT dopamine uptake under cocaine IC80, either direction, primary screen, cocaine antagonist project, cell-based, LLC-PK1 hDAT, [14C]-dopamine uptake, MLSMR; Sodium-dependent dopamine transporter (Homo sapiens), Q01959; LLC-PK1 hDAT cells, [14C]-dopamine uptake with cocaine IC80; actives deviate in either direction; B-score at 10 µM; 110,000 compounds, 1.3% hits; AID 449768, 2010;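 active = Z score or B-score, a plate-position-corrected score, falls beyond the plate's 99.7% confidence bounds, in either direction; inactive = both scores lie inside the 99.7% bounds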
Jurkat tox 60K: cytotoxicity toward Jurkat T cells, primary screen, cytotoxicity control, cell-based, Jurkat E6.1, 60K MLSMR library | Jurkat E6.1 viability, ATP luminescence, 48 h | inhibition, % at 4 µM | 56,000 compounds, 1.2% hits;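 active = inhibition above the mean inhibition of all tested compounds plus 3 SD, cut at about 28% in these data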
M1 agonist: M1 muscarinic receptor agonists, primary screen, CHO-M1 cells, Fluo-4 calcium, agonist mode; Fluo-4 calcium fluorescence; active compounds read high; 64,000 compounds, 3% hits; AID 626, 2007; Muscarinic acetylcholine receptor M1; B-score at 10 µM;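 active = fluorescence rise, raw or as B-score row- and column-corrected plate score, outside the 99.7% band of its plate's samples, either direction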
M1 antag: antagonists of rat M1 muscarinic receptor. Muscarinic acetylcholine receptor M1 (Rattus norvegicus), P08482. CHO-M1 cells, Fluo-4 calcium, ACh EC80 antagonist mode; active compounds read low. B-score at 10 µM. 64,000 compounds, 3.4% hits;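 active = calcium fluorescence response, raw or row-and-column corrected B-score, differing from the plate sample mean either way at a set confidence level, mostly lower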
Target sequence (P08482 whole entry, looked up): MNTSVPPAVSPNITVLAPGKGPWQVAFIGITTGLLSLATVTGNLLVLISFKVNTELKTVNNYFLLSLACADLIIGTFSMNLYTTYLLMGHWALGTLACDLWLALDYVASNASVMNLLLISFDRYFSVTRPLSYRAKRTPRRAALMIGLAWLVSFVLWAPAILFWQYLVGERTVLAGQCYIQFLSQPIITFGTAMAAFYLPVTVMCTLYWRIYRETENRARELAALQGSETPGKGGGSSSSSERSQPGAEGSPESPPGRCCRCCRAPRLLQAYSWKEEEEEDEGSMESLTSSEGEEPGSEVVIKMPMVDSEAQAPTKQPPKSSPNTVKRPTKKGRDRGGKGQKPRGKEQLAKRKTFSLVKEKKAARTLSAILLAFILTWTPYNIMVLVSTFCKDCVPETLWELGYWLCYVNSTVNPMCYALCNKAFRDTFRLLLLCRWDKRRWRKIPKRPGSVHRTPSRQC
D1 mod: D1 CRE-luciferase signal change, two-sided – cell-based, HEK293 D1, dopamine EC30, D1 allosteric modulator project, primary screen | dopamine EC30 potentiation; actives deviate in either direction | B-score at 10 µM | 58,000 compounds, 5.9% hits | AID 641, 2007;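 active = luminescence count or its row- and column-corrected plate score outside the 99.7% band of the plate's sample wells, on either side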
Of the large screens only hits and unclear results are named; the others gave an inactive call.

Cc1oc2c(CN3CCOCC3)c(O)ccc2c(=O)c1-c1ccccc1	none (no result: D1 mod)
COC(=O)c1ccc(CSc2ncnc3c2nnn3-c2ccc(OC)cc2)o1	none
Cc1ccccc1-n1c(=O)cc(N2CCC3(CC2)OCCO3)[nH]c1=O	none (no result: Jurkat tox 60K)
CCOC(=O)N1CCN(C(=O)CSCC(=O)Nc2nc(-c3cccs3)cs2)CC1	none
CCC(C)(C)NC(=O)C(c1ccco1)N(C(=O)CNC(=O)c1cccs1)c1cccnc1 (stereo not drawn)	hDAT+cocaine -8.17 (no result: HEK293 NFkB inh, Jurkat tox 60K, M1 agonist, M1 antag, D1 mod)
CN(C)S(=O)(=O)c1ccc(N2CCN(S(=O)(=O)c3ccc(F)cc3)CC2)c(Cl)c1	Jurkat tox 60K 34
O=C(NCCc1csc(-c2ccc(C(F)(F)F)cc2)n1)c1cccs1	hDAT+cocaine 2.1 (no result: HEK293 NFkB inh, Jurkat tox 60K, M1 agonist, M1 antag, D1 mod)
CSCc1nnc(NC(=O)c2ccc(S(=O)(=O)N(CC(C)C)CC(C)C)cc2)o1	Jurkat tox 60K 88
O=C(Nc1ccc(N2CCCCC2)cc1)c1ccccc1	D1 mod -4.8
O=C(NCc1cccs1)c1csc2c1CCCCC2	none
COC(=O)CSc1nnc(-c2ccoc2C)n1-c1ccc(C)cc1	none
CCOC(=O)c1c(C)[nH]c(C(=O)O)c1C	none
CCc1ccc(NS(=O)(=O)c2cc(OC)ccc2OC)cc1	Jurkat tox 60K 29
COc1cc(C(CCN2CCOCC2)c2c(OC)cc(OC)c3c(C)cc(=O)oc23)cc(OC)c1OC (stereo not drawn)	hDAT+cocaine 2.8 (no result: HEK293 NFkB inh, Jurkat tox 60K, M1 agonist, M1 antag, D1 mod)
OC(CN1CCN(c2ccccc2)CC1)c1ccc2c(c1)CCN2 (stereo not drawn)	D1 mod -3
Cc1ccc(S(=O)(=O)N2CCN(C(=O)CCC(=O)N3CCc4ccccc43)CC2)cc1	M1 antag -3.35 (no result: Jurkat tox 60K)
CC(=O)Nc1cccc(NC(=O)C2CCCN2C(=O)Nc2cccc(F)c2)c1 (stereo not drawn)	none
C=CCn1c(SCC(=O)Nc2ccccc2)nc2scc(-c3cccs3)c2c1=O	none (no result: HEK293 NFkB inh, Jurkat tox 60K, M1 agonist, M1 antag, D1 mod)
CCn1cc(C(=O)O)c(=O)c2cc(F)c(N3CCN(C(=O)Nc4ccccc4)CC3)cc21	D1 mod -2.2
COc1cc2c(OC)cccc2cc1C(=O)O	none
COC(=O)c1c(CCl)noc1C(=O)NCC1CCCO1 (stereo not drawn)	none (no result: HEK293 NFkB inh, Jurkat tox 60K, M1 agonist, M1 antag, D1 mod)
COc1ccc(C2C3=C(CCCC3=O)Nc3nc(-c4cc(OC)c(OC)c(OC)c4)nn32)cc1OC (stereo not drawn)	hDAT+cocaine 4, D1 mod -3
CCN1CCN(C(C)C(=O)Nc2c(C)n(C)n(-c3ccccc3)c2=O)CC1 (stereo not drawn)	none (no result: HEK293 NFkB inh, Jurkat tox 60K, M1 agonist, M1 antag, D1 mod)
CCCCOC(=O)c1ccc(NC(=S)NC(=O)c2c(Cl)cnn2CC)cc1	none (no result: HEK293 NFkB inh, Jurkat tox 60K, M1 agonist, M1 antag, D1 mod)
CCOC(=O)c1[nH]c(C)c(C(=O)NCCCN2CCOCC2)c1C	hDAT+cocaine -5
O=C(Cc1ccccc1)N1CCC(C(=O)N2CCN(c3ccc(F)cc3)CC2)CC1	none (no result: Jurkat tox 60K)
N#CC(C(=O)NC1CCCCC1)c1nc2ccccc2nc1N1CCOCC1 (stereo not drawn)	M1 agonist 84 (no result: hDAT+cocaine)
COc1ccnc(Oc2ccc(F)cc2)c1C(=O)N/C=N/OCc1c(Cl)cccc1Cl	none (no result: HEK293 NFkB inh, Jurkat tox 60K, M1 agonist, M1 antag, D1 mod)
Cc1ccc(-n2c(SCC(=O)NCc3cccs3)nnc2-c2ccoc2C)cc1	hDAT+cocaine 2.6
O=C1c2ccccc2C(=O)C1c1nccc2ccccc12	D1 mod -6.82
O=C(Nc1ccc(S(=O)(=O)N2CCCC2)cc1)C1COc2ccccc2O1 (stereo not drawn)	none
COc1ccc(NS(=O)(=O)c2cc(C)ccc2C)cc1	Jurkat tox 60K 74
Cc1ccc(N2C(=O)c3ccccc3C2Nc2cccnc2)nc1 (stereo not drawn)	none
COCCN1Cc2cccc(C(=O)Nc3cc(C)cc(C)c3)c2C1=O	hDAT+cocaine 1.75
CCOC(=O)CNC(=O)CSc1nc2cccnc2n1Cc1ccccc1	none
COc1cc(NS(=O)(=O)c2ccc(NC(C)=O)cc2)nc(OC)n1	none (no result: HEK293 NFkB inh, Jurkat tox 60K, M1 agonist, M1 antag, D1 mod)
CC(=O)Nc1n[nH]c(S(=O)(=O)Cc2ccc(Cl)cc2Cl)n1	none (no result: HEK293 NFkB inh, Jurkat tox 60K, D1 mod)
O=C(CN1CCN(Cc2ccc(F)cc2Cl)C1=O)NCCCN1CCOCC1	none
Clc1cccc(-c2nnc3sc(-c4ccccc4)nn23)c1	none (no result: hDAT+cocaine)
CCCn1c(NC(=O)C2CCN(S(=O)(=O)c3cccs3)CC2)nc2ccccc21	Jurkat tox 60K 84
NC(=O)CSc1nnc(-c2ccco2)n1N	none (no result: HEK293 NFkB inh, Jurkat tox 60K, M1 agonist, M1 antag, D1 mod)
CCOC(=O)CCc1c(C)nc2cc(-c3ccccc3OC)[nH]n2c1=O	M1 antag 2.1 (no result: D1 mod)
O=C(Cn1c(=O)c2c(ncn2C2CCCC2)n(Cc2ccccc2)c1=O)N1CCc2ccccc21	D1 mod -4.8
O=C(Nc1ccc2c(c1)OCCO2)N1CCN(c2ccccc2)CC1	none (no result: HEK293 NFkB inh, Jurkat tox 60K, M1 agonist, M1 antag, D1 mod)
COCCn1c(-c2ccccc2F)n[nH]c1=S	none
Cc1cc(=O)n2ncnc2n1COCCO	none
CCOC(=O)c1cc(C#N)c(SCc2ccc(C#N)cc2)nc1C	none
Cc1cccc(NC(=O)CCN2CCN(C/C=C/c3ccccc3)CC2)c1	none
CCC(CC)COC(=O)C(C#N)c1nc2ccccc2nc1N1CCN(CC)CC1 (stereo not drawn)	none
C1=C(c2ccccc2)Nc2nnnn2C1	none
CCOC(=O)c1[nH]c(C)c(C(=O)Nc2ccc(C)cc2C)c1C	Jurkat tox 60K 93

Bioassay records deposited in PubChem by several laboratories.
